Data published in ChEMBL document CHEMBL1157131, “Antibiotic indole sesquiterpene alkaloid from Greenwayodendron suaveolens with a new natural product framework” (2010).
Converted amounts (≈) assume the structure as drawn. The source made the active and inactive calls. The rule behind the calls is not given here.

How the values were obtained:
[1] = system: Staphylococcus aureus; experiment: Antimicrobial activity against methicillin sensitive Staphylococcus aureus ATCC 25923 after 24 hrs by broth microdilution method; assay type: functional
Method in brief: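 Overnight culture diluted 1:100 in trypticase soy broth with 0.5% D-glucose and 3% NaCl, grown at 37 °C to OD600 0.4, then diluted 1:10. Compounds in DMSO diluted in medium, tested at a concentration series (3-6 wells per concentration); vancomycin positive control. Incubated 24 h at 37 °C; inhibition from OD600 change versus compound-free control wells.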

[2] = system: Staphylococcus aureus; experiment: Antimicrobial activity against clinical isolates of Staphylococcus aureus after 24 hrs by broth microdilution method
[3] = system: Staphylococcus aureus; experiment: Antimicrobial activity against cutaneous methicillin resistant Staphylococcus aureus isolate 148 expressing virulence gene system including PVL, ACME, bsaB and Agr genes after 24 hrs by broth microdilution method; assay type: functional; details: isolate 148, 24 h
Method in brief: (§1)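 Clinical S. aureus isolates, first recovered from patient specimens on 5% sheep blood agar, tested by CLSI broth microdilution in cation-adjusted Mueller-Hinton broth. Initial inoculum 10^6 cfu/mL. After overnight incubation at 37 °C, MIC was read as the lowest concentration preventing visible growth. Overnight starter cultures were grown in TSB from frozen glycerol stocks.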

[4] = system: Staphylococcus aureus; experiment: Antimicrobial activity against cutaneous methicillin resistant Staphylococcus aureus isolate 111 expressing virulence gene system including PVL, ACME, bsaB and Agr genes after 24 hrs by broth microdilution method; assay type: functional; details: isolate 111, 24 h; method in brief: as §1
[5] = system: Staphylococcus aureus; experiment: Antimicrobial activity against invasive methicillin resistant Staphylococcus aureus isolate 186 expressing virulence gene system including PVL, bsaA and Agr genes after 24 hrs by broth microdilution method; assay type: functional; details: isolate 186, 24 h; method in brief: as §1
[6] = system: Staphylococcus aureus; experiment: Antimicrobial activity against cutaneous methicillin resistant Staphylococcus aureus isolate 105 expressing virulence gene system including PVL, ACME, bsaB and Agr genes after 24 hrs by broth microdilution method; assay type: functional; details: isolate 105, 24 h; method in brief: as §1
[7] = system: Staphylococcus aureus; experiment: Antimicrobial activity against cutaneous methicillin sensitive Staphylococcus aureus isolate 109 expressing virulence gene system including PVL, bsaB and Agr genes after 24 hrs by broth microdilution method; details: isolate 109, 24 h
[8] = system: Staphylococcus aureus; experiment: Antimicrobial activity against cutaneous methicillin resistant Staphylococcus aureus isolate 107 expressing virulence gene system including PVL, ACME, bsaB and Agr genes after 24 hrs by broth microdilution method; assay type: functional; details: isolate 107, 24 h; method in brief: as §1
[9] = system: Staphylococcus aureus; experiment: Antimicrobial activity against cutaneous methicillin resistant Staphylococcus aureus isolate 108 expressing virulence gene system including PVL, bsaA and Agr genes after 24 hrs by broth microdilution method; assay type: functional; details: isolate 108, 24 h; method in brief: as §1
[10] = system: Staphylococcus aureus; experiment: Antimicrobial activity against cutaneous methicillin sensitive Staphylococcus aureus isolate 175 expressing virulence gene system including PVL, bsaB and Agr genes after 24 hrs by broth microdilution method; assay type: functional; details: isolate 175, 24 h; method in brief: as §1
[11] = system: Staphylococcus aureus; experiment: Antimicrobial activity against cutaneous methicillin resistant Staphylococcus aureus isolate 158 expressing virulence gene system including PVL, ACME, bsaB and Agr genes after 24 hrs by broth microdilution method; assay type: functional; details: isolate 158, 24 h; method in brief: as §1
[12] = system: Staphylococcus aureus; experiment: Antimicrobial activity against cutaneous methicillin resistant Staphylococcus aureus isolate 106 expressing virulence gene system including PVL, ACME, bsaB and Agr genes after 24 hrs by broth microdilution method; assay type: functional; details: isolate 106, 24 h; method in brief: as §1
[13] = system: Staphylococcus aureus; experiment: Antimicrobial activity against cutaneous methicillin resistant Staphylococcus aureus isolate 295 expressing virulence gene system bsaB and Agr genes after 24 hrs by broth microdilution method; assay type: functional; details: isolate 295, 24 h; method in brief: as §1
[14] = system: Staphylococcus aureus; experiment: Antimicrobial activity against invasive methicillin resistant Staphylococcus aureus isolate 194 expressing virulence gene system including PVL, ACME, bsaB and Agr genes after 24 hrs by broth microdilution method; assay type: functional; details: isolate 194, 24 h; method in brief: as §1

| MIC [1] | Structure (SMILES) | MIC ([1]; ATCC 25923, 24 h) | MIC90 [2] | MIC [3] | MIC [4] | MIC [5] | MIC [6] | MIC [7] | MIC [8] | MIC [9] | MIC [10] | MIC [11] | MIC [12] | MIC [13] | MIC [14] |
| --- | --- | --- | --- | --- | --- | --- | --- | --- | --- | --- | --- | --- | --- | --- | --- |
| – | CC(C)=C1CC[C@@H](C)[C@@](C)(Cc2c[nH]c3ccccc23)[C@@H]1CCCO | 19 µg/mL (≈ 56 µM) | – | – | – | – | – | – | – | – | – | – | – | – | – |
| inactive | COC(=O)CC[C@@H]1C(=C(C)C)CC[C@@H](C)[C@@]1(C)Cc1c[nH]c2ccccc12 | – | – | – | – | – | – | – | – | – | – | – | – | – | – |
| – | C[C@@H]1CCC2=C3[C@H](C[C@H](O)C2(C)C)c2[nH]c4ccccc4c2C[C@@]31C [PENTACYCLINDOLE] | 4 µg/mL (≈ 11.9 µM) | 8 µg/mL (≈ 23.8 µM) | 8 µg/mL (≈ 23.8 µM) | 8 µg/mL (≈ 23.8 µM) | 8 µg/mL (≈ 23.8 µM) | 8 µg/mL (≈ 23.8 µM) | 8 µg/mL (≈ 23.8 µM) | 8 µg/mL (≈ 23.8 µM) | 8 µg/mL (≈ 23.8 µM) | 8 µg/mL (≈ 23.8 µM) | 8 µg/mL (≈ 23.8 µM) | 8 µg/mL (≈ 23.8 µM) | – | – |
| – | C[C@@H]1CC[C@@H]2C(=CC[C@H](O)C2(C)C)[C@]1(C)Cc1c[nH]c2ccccc12 [POLYALTHENOL] | 4 µg/mL (≈ 11.9 µM) | 4 µg/mL (≈ 11.9 µM) | 2 µg/mL (≈ 5.93 µM) | 2 µg/mL (≈ 5.93 µM) | 4 µg/mL (≈ 11.9 µM) | 1 µg/mL (≈ 2.96 µM) | 1 µg/mL (≈ 2.96 µM) | 1 µg/mL (≈ 2.96 µM) | 2 µg/mL (≈ 5.93 µM) | 4 µg/mL (≈ 11.9 µM) | 4 µg/mL (≈ 11.9 µM) | 2 µg/mL (≈ 5.93 µM) | 4 µg/mL (≈ 11.9 µM) | 2 µg/mL (≈ 5.93 µM) |
